# Assay outcomes deposited in PubChem by Johns Hopkins Ion Channel Center.
# MrgX1 antagonist – antagonists of human MrgX1 receptor, primary screen, HEK293 cells, Fluo-4 calcium flux; Mas-related G-protein coupled receptor member X1 (Homo sapiens), Q96LB2; BAM8-22 antagonism; active compounds read low; B-score at 10 µM; 310,000 compounds, 1.3% hits; AID 588676, 2011;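 active = calcium-response B-score plate-corrected more than 3 library SD below zero, starting fluorescence within 5 deviations, no agonist response on first addition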;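 note: peak minus trough fluorescence over baseline after final BAM8-22 challenge near maximal dose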
# Target sequence (Q96LB2 whole entry, looked up): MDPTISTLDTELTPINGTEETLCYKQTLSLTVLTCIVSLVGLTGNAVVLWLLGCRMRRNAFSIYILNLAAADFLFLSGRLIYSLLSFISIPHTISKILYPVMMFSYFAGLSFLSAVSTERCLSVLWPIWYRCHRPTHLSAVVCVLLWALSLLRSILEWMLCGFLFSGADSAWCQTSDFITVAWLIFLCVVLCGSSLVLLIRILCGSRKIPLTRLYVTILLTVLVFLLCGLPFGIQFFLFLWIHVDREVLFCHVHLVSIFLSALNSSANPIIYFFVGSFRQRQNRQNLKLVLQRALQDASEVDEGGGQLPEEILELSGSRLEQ
# RGS4 act – RGS4 potentiators or activators, primary screen, cell-based, HEK293 M3R inducible RGS4, calcium flux | carbachol calcium flux Fluo4; active compounds read low | B-score at 10 µM | 310,000 compounds, 0.92% hits;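 active = B-score of the integrated calcium signal more than 4 SD below the library mean, with starting fluorescence not abnormally high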;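 note: negative B-score means reduced calcium response which marks RGS4 activation or potentiation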
#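 System – HEK293 FlpIn-TREx cells, stable M3R, doxycycline-inducible RGS4 · Reagent – ECmax carbachol challenge · Times – compound preincubation 20 min at room temperature before agonist · Technique – Fluo4 fluorescence kinetic imaging of calcium · Measure – B score of integrated Fluo4 ratio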
# MrgX1 PAM – positive allosteric modulators of MrgX1, primary screen, HEK293 cells, Fluo-4 calcium flux; Mas-related G-protein coupled receptor member X1 (Homo sapiens), Q96LB2; B-score at 10 µM; 310,000 compounds, 0.63% hits; FDSS; active compounds read high;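 active = plate-corrected calcium response at least 3 library SD above typical, normal starting fluorescence, not activating the receptor alone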;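 note: compound read alongside a low EC10 to EC30 dose of BAM8-22 agonist; peak minus trough fluorescence over baseline measured at the second addition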
# RGS4 block – RGS4 inhibitors, primary screen, cell-based, HEK293 M3R inducible RGS4, calcium flux; B-score at 10 µM; Fluo-4 calcium flux; active compounds read high; triggered by carbachol at its EC20; Regulator of G-protein signaling 4 (Homo sapiens), P49798; 310,000 compounds, 0.45% hits;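 active = B-score, a plate-corrected calcium signal, over three deviations above library mean, with baseline fluorescence within five deviations of library mean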;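 note: RGS4 expression induced by doxycycline in cells with stable M3 receptor; B-score is computed from the integrated fluorescence ratio over baseline after carbachol; higher B-score means a larger calcium signal and so more RGS4 inhibition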
# MrgX1 ag – agonists of human MrgX1 receptor, primary screen, HEK293 cells, Fluo-4 calcium flux. Mas-related G-protein coupled receptor member X1 (Homo sapiens), Q96LB2. Fluo-4 calcium fluorescence, agonist mode; active compounds read high. B-score at 10 µM. 310,000 compounds, 0.44% hits;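 active = calcium response B-score plate-corrected fluorescence ratio at least 3 library SD, with starting fluorescence B-score inside 5 SD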
#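 Assay system: stable human MrgX1 HEK293 cell line. Quantity: 15,000 cells per well. Schedule: cells plated overnight, dye loaded 0.5 h 37 °C, 0.5 h room temperature. Detection: Fluo-4 NW calcium-flux fluorescence, kinetic read. Read-out basis: peak-minus-minimum fluorescence over baseline, converted to B scores. Control set: positive and negative control wells on each plate.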
# RGS4 activ val – reduced carbachol calcium response, RGS4-induced M3R cells, confirmation, RGS4 activator project, cell-based, HEK293 M3R/RGS4 inducible, calcium flux, duplicate; shares compounds with RGS4 act; carbachol calcium flux Fluo4; inhibition, % at 10 µM; 1,100 compounds, 89% hits;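 active = inhibition above 3 SD of the buffer control wells, cut at about 41% in these data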;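 note: signal is the integrated peak-minus-minimum Fluo4 fluorescence over baseline ratio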
# RGS4 act ctr – counter-screen for RGS4 activators: effect in non-induced cells; shares compounds with RGS4 act; HEK293 M3R non-induced RGS4, Fluo4 calcium flux; after carbachol challenge at its EC90; inhibition, % at 10 µM; 1,100 compounds, 82% hits; AID 602283;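 active = inhibition exceeding 3 SD of buffer-only control wells, cut at about 26% in these data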;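 note: percent drop in integrated peak-minus-baseline over baseline Fluo4 ratio after carbachol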
# An asterisk follows results filed as active; i = inactive; x = not tested or not shown. The list is not random: actives were taken first. Their share in the collection is about 3.5%.
SMILES,MrgX1 antagonist,RGS4 act,MrgX1 PAM,RGS4 block,MrgX1 ag,RGS4 activ val,RGS4 act ctr
CCCCCCCOC(=O)c1ccc(OC(=O)c2cccnc2)cc1,i,-8.4*,i,i,i,90*,59*
CCN(CC)CC#CCC(O)(c1ccccc1)C1CCCCC1 (configuration not stated),i,-10*,i,i,i,91*,90*
CNc1cc(C)c(C#N)c2nc3ccccc3n12,i,i,i,i,i,x,x
CCN(CC)S(=O)(=O)c1cc(NC(=O)C(C)N2CCN(c3ccccn3)CC2)ccc1C (configuration not stated),i,-9.1*,i,i,i,64*,0
CCOC1=C/C(=C/c2c(N)n3nc(-c4ccccc4)sc3nc2=O)C=CC1=O,x,-12*,x,i,x,65*,33*
Cc1cc(N2CCCCCC2)nc2ccccc12,i,-10*,i,i,i,92*,48*
O=c1c2c(nc3n1CCCCC3)-c1ccccc1CC21CCCCC1,i,-16*,i,i,i,90*,79*
COc1ccc(CCC(C)N2CCC(Oc3ccc(C(=O)N4CCCC4)cc3)CC2)cc1 (configuration not stated),i,-7.6*,i,i,i,84*,44*
O=C(CN1CCCCC1)Nc1ccccc1Oc1ccccc1,i,-8.2*,i,i,i,61*,84*
CN1\C(=C/C=C/C=C/C=[N+](C)C)C(C)(C)c2ccccc21,x,i,x,i,x,x,x
FC(F)(F)c1cccc(Cc2noc(CN3C[C@@H]4CCC[C@H]3C4)n2)c1,i,i,i,i,i,x,x
Cc1ccc(SCC(=O)NC2CC2)cc1,i,i,i,i,i,x,x
Cc1cc2ccccc2n1CCNC(=O)C1CCCC1,i,i,i,i,i,x,x
Cc1nc2ccccn2c1-c1csc(Nc2cccc(O)c2)n1,x,-8.4*,x,i,x,57*,0
CN(C)CCNC(=O)c1cc2c(s1)-c1ccc(Cl)cc1SC2,i,-13*,i,i,i,94*,93*
Oc1ccc(N2CCN(Cc3cc4c(cc3Br)OCCO4)CC2)cc1,i,i,i,i,i,x,x
CCCC1Oc2ccccc2C(=O)N(CC(=O)c2ccc3c(c2)OCCO3)C1=O (configuration not stated),i,-9*,i,i,i,58*,0
S=c1[nH]nc(-c2ccc(Cl)cc2Cl)n1-c1ccccc1,i,i,i,i,i,x,x
CCOC(=O)c1c(C(C)(C)C)oc2ccc(OCC#N)cc12,i,-8.8*,i,i,i,92*,92*
CC1=C(C(N)=O)C(c2ccc(Cl)cc2)n2nc(CCCO)nc2N1 (configuration not stated),i,i,i,i,i,x,x
CCCCCc1ccc(OCCC[n+]2ccccc2)c(CCCCC)c1,i,i,i,i,i,x,x
Cc1cccc(/C(N)=N/OC(=O)c2ccncc2)c1,i,i,i,i,i,x,x
CCn1c2ccccc2c2cc(/C=N/NC(=O)c3cccc(C)c3)ccc21,i,i,i,i,i,x,x
CCOC(=O)N1CCN(C(=O)c2ccc3c(Cl)c4c(nc3c2)CCCC4)CC1,i,i,i,i,i,x,x
CN(C)C(C)(C)C#CC(O)(c1ccccc1)c1ccccc1,i,-8.7*,i,i,i,92*,88*
Cc1cc(N2CCN(c3ccccc3)CC2)nc(-c2ccccc2)n1,i,i,i,i,i,x,x
